A selection: hits, their analogues and other compounds. The true share with any hit is near 1.4%.
CAL PDZ FP-1: blocks peptide binding to the human CAL PDZ domain. Q9HD26. purified CAL PDZ, TMR-peptide fluorescence polarization, 1 h. inhibition, % at 24.9 µM. 0.92% of 300,000 active. AID 602252;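 active = mean inhibition of at least 30% with at least half of replicates also reaching 30%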;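 also: 0% = DMSO neutral control and 100% = excess unlabeled competitor peptide PRC23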
CAL PDZ FP-2: human CAL PDZ-peptide interaction inhibition | Q9HD26 | purified CAL PDZ, TMR-peptide fluorescence polarization, 1 h | inhibition, % at 20 µM | 0.02% of 330,000 active | AID 504414;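 active = highest replicate inhibition of at least 40%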;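 also: plate controls were DMSO neutral control wells for no effect and unlabeled competitor peptide control wells for full effect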
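Test system: tagged CAL PDZ domain / Buffer or medium: sodium phosphate/NaCl buffer pH 7.4 with TCEP, IgG, Thesit / Reagent: TMR-labelled reporter peptide T*-PRC34 bound in PDZ groove / Compound dosing: single point, 20 µM / Schedule: 1 h incubation at room temperature before polarization reading / Technique: fluorescence polarization (mP) / Benchmarks: unlabelled peptide, DMSO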
DDE Tn7 FP inh: disrupts Tn7 cyclic peptide binding to fibrin D-Dimer-E complex. FP displacement of FITC-Tn7 peptide from fibrin DD(E); 0% = median of compound wells per plate. 0.13% of 370,000 active. inhibition, % at 8.3 µM. P02675;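 active = inhibition above the mean of compounds falling within the control limits plus 3 SD of them, cut at about 14% in these data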;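 also: 0% = plate median of compound wells and 100% = 10 µM Aha-Tn7 peptide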
Target sequence (P02675 whole entry, looked up): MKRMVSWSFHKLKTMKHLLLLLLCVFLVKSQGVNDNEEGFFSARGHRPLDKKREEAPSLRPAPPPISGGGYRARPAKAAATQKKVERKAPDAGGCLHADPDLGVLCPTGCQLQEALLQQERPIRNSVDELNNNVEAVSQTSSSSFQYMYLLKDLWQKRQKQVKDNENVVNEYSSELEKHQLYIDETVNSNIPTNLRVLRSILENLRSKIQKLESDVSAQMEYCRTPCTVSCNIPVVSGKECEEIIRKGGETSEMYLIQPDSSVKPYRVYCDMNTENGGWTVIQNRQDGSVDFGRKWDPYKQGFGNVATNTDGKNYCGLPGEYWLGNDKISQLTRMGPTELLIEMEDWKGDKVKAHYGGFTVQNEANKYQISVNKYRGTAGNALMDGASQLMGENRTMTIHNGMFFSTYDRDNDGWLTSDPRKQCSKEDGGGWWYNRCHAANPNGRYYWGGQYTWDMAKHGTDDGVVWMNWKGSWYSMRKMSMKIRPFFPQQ
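Test system: human clot-derived fibrin DD(E) complex / Quantity: 2 µM final DD(E) protein / Incubation: 10 min plus 3 h, room temperature / Measured by: fluorescence polarization / Benchmarks: high control of 10 µM Aha-Tn7 peptide / Replicates: singlicate testing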
Arrestin-AP2 inh: inhibitors of human beta-arrestin and AP2 interaction; FITC-arrestin peptide / GST-AP2 beads, flow cytometry; AP2 beta2 appendage carries R879A mutation; inhibition, % at 10 µM; 0.31% of 340,000 active;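 active = inhibition above a set limit, near 3 SD of compounds lacking own fluorescence, cut at about 54% in these data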;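 also: plate controls were DMSO wells for no effect and 5 µM unlabelled arrestin peptide for full effect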
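system = GST-tagged AP2 beta2-adaptin appendage (R879A) on 4 µm glutathione beads | reagent = FITC-labelled arrestin peptide probe, 50 nM final | schedule = compound with beads 12 min RT, then probe 1 h RT | signal = HyperCyt-sampled flow cytometry, FL1 channel, ex 488/em 535 nm | read-out = percent response from loss of bead-bound FITC fluorescence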
Tn6 DDE FP: disrupts Tn6 cyclic peptide binding to fibrin D-Dimer-E complex; P02675; Fibrin DD(E) TRITC-Tn6 fluorescence polarization displacement; inhibition, % at 8.3 µM; 0.21% of 370,000 active; AID 720509;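 active = inhibition above a per-campaign cutoff: mean of compounds within control limits plus 3 SD, cut at about 15% in these data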;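 also: 0% = median of all compound wells on the plate and 100% = blocking peptide control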
The depositor's hits bear a star; · = no result shown; + = active, no number.

SMILES | CAL PDZ FP-1 | CAL PDZ FP-2 | DDE Tn7 FP inh | Arrestin-AP2 inh | Tn6 DDE FP
CCN(CC)S(=O)(=O)c1ccc(N2CCOCC2)c(NC(=O)c2cc([N+](=O)[O-])ccc2Cl)c1 | 40.1* | -0.9 | 1.1 | -0.8 | -0.7
CC(C)(C)NC(=O)/C(=C/c1ccccc1F)NC(=O)c1ccc([N+](=O)[O-])cc1 | -3.9 | 0.5 | -2.7 | 1.7 | -1.9
O=C(c1cccc(F)c1F)N(Cc1ccccn1)CC1CCCO1 (stereo not given) | · | · | -5.4 | · | -4.5
Cc1ccc(S(=O)(=O)N2CCN(C(=O)CN3C(=O)NC(C)(c4ccc5ccccc5c4)C3=O)CC2)cc1 (stereo not given) | 73.1* | -1.8 | -1.2 | -2.3 | -3.2
CC(C)c1nc(N(C)S(C)(=O)=O)nc(-c2ccc(F)cc2)c1/C=C/[C@H](O)C[C@@H](O)CC(=O)O | · | · | 3.9 | · | -4.8
O=C(NNC1=NS(=O)(=O)c2ccccc21)C1CC(=O)N(c2ccccc2)C1 (stereo not given) | -8.2 | -1.7 | 1.0 | 1.9 | -0.6
CC1CN(S(=O)(=O)c2ccc(Cl)c(C(F)(F)F)c2)CC(C)O1 (stereo not given) | -1.4 | 0.5 | -0.8 | 70.1* | 1.0
CCOC(=O)C1CCN(C(=O)C(C)(C)NC(=O)Nc2ccc(Cl)cc2Cl)CC1 | · | · | 0.0 | · | 0.5
CCCCc1cc(=O)oc2cc(C)cc(OCC(=O)Nc3cccnc3)c12 | -0.3 | 0.1 | -2.6 | 11.4 | 1.2
Cc1ccc(OCC(=O)N2CCN(C(=O)c3ccco3)CC2)cc1 | 2.3 | -0.1 | 0.8 | 14.5 | 4.7
CC(=O)c1ccc(N2CCN(S(=O)(=O)c3ccc4c(c3)CC(C)N4C(=O)C3CC3)CC2)cc1 (stereo not given) | 71.6* | -0.5 | -0.1 | 4.6 | 5.2
CC(C)(C)NC(=O)/C(=C\c1ccccc1F)NC(=O)c1ccc([N+](=O)[O-])cc1 | 70.1* | -1.4 | 4.6 | 5.5 | 3.7
Cc1cc(C)n2c(SCC(=O)N(CC(C)C)c3c(N)n(CC(C)C)c(=O)[nH]c3=O)nnc2n1 | 70.3* | -0.6 | -4.5 | -9.4 | -2.3
O=C(N1CCCC1)n1ncc(-c2ccc(-c3ccccc3)cc2)n1 | · | · | 11.4 | · | 7.7
CC(=O)c1nn(-c2cccc(Br)c2)cc1C(=O)c1ccccc1 | -2.4 | -2.9 | -0.2 | 16.4 | 0.4
O=C(CSc1nnc(-c2ccccn2)n1Cc1ccccc1)Nc1ccc2c(c1)OCO2 | 32.1* | · | -3.4 | 4.0 | 3.4
Cc1nn(Cc2ccccc2)c(Cl)c1C(=O)NCc1ccco1 | 59.2* | -0.8 | 6.1 | -1.9 | -3.9
Cc1nnsc1C(=O)Nc1cccc(Cl)c1 | 73.8* | -0.6 | -2.6 | -5.6 | -0.3
CCOC(=O)c1c[nH]c2ccc3ccccc3c2c1=O | 53.6* | -2.6 | 5.9 | 0.2 | -3.2
O=C(NNC(=O)c1ccc(NC(=O)c2ccccc2)cc1)c1ccc(F)cc1 | 47.7* | -1.4 | -0.6 | -7.5 | 2.6
CCCN(CCC)C(=O)C1CCCN1S(=O)(=O)c1cccc2nsnc12 (stereo not given) | 1.0 | -0.1 | -10.3 | 3.5 | -4.4
Cc1ccc(-n2c(SCC(=O)Nc3ccc4cn[nH]c4c3)nnc2-c2ccccc2)cc1 | · | · | -5.3 | · | 5.6
Cc1ccc(C)c(-n2cc(CNCCc3cnccn3)c(-c3ccccc3)n2)c1 | 52.8* | -0.9 | 5.2 | -6.7 | 12.3
O=C(Nc1ccc(N2CCN(C(=O)c3ccco3)CC2)cc1)c1cc(Br)ccc1Cl | 48.8* | -0.8 | -1.0 | -8.5 | 4.6
Cn1nnnc1SCc1cccc2ccccc12 | 34.2* | · | 2.8 | -18.5 | -3.5
SMILES | CAL PDZ FP-1 | CAL PDZ FP-2 | DDE Tn7 FP inh | Arrestin-AP2 inh | Tn6 DDE FP
COc1ccc(NS(=O)(=O)c2ccc3oc(=O)ccc3c2)cc1 | -4.5 | · | -1.5 | 9.1 | -3.1
N#Cc1ccc(/C=C2\CC3(OC(=O)c4ccccc4)CCCN2C3)cc1 (stereo not given) | · | · | -5.1 | · | 0.3
COC(=O)c1sccc1NC(=O)c1cccc(Cl)c1 | 83.2* | -3.3 | -6.5 | -7.3 | 6.0
O=C(N/N=C/c1cc(Br)ccc1O)c1ccncc1 | 112.9* | · | -6.5 | -13.9 | -2.3
O=C(Cn1cnc2ccccc2c1=O)N1CCN(C(=O)C2CCCO2)CC1 (stereo not given) | · | · | -6.5 | · | 5.5
CCCCCCCCN1C(=O)[C@@H](CC(=O)NCCCN2CCCC2=O)C[C@@]2(C(=O)OC)C1=C[C@H](C(C)C)O[C@@H]2C1CC1 | · | · | -4.6 | · | 1.1
CSc1ccccc1NC(=O)CN(C)C(C)C(=O)Nc1ccc(C#N)cc1 (stereo not given) | 3.8 | -0.8 | -1.2 | -7.1 | 1.9
C[C@@H]1CN([C@H](C)CO)C(=O)c2c(c3ccccc3n2C)-c2ccccc2CO[C@@H]1CN(C)C(=O)Nc1ccccc1C(F)(F)F | · | · | -6.3 | · | 3.3
NC(=S)NNc1cc(Cl)cc(Cl)c1 | 97.0* | · | 1.4 | 7.0 | 5.3
O=C(NCCO)C1(C(=O)C2CC2)CC(c2ccccn2)=NO1 (stereo not given) | · | · | 1.6 | · | 10.1
CC(OC(=O)c1ccc(Cl)c([N+](=O)[O-])c1)C(=O)N1CCN(Cc2ccccc2)CC1 (stereo not given) | 146.9* | -0.3 | -6.7 | 2.9 | 2.7
CC(=O)N1c2ccccc2C(=O)NCC1C(=O)NC(C)(C)C (stereo not given) | · | · | -2.6 | · | -2.3
COC(=O)[C@]12C[C@H](CC(=O)NCCC(C)C)C(=O)N(CCc3ccc(OC)c(OC)c3)C1=C[C@H](COCc1ccccc1)O[C@@H]2C | · | · | -0.8 | · | -0.4
Cc1ccc2nc(-c3ccc(NC(=O)CSc4nc(N)cc(=O)[nH]4)cc3)sc2c1 | 53.5* | -0.4 | -2.5 | -11.7 | 3.8
Cc1ccc(CCNC(=O)CCn2c(=O)c3cccn3c3ccc(F)cc32)cc1 | 38.9* | -0.7 | 0.1 | 1.7 | -8.0
CCCOc1ccc(C(=O)CCC(=O)OCC(=O)N(C)c2c(N)n(Cc3ccccc3)c(=O)[nH]c2=O)cc1 | 37.7* | 0.8 | -3.2 | -13.5 | 5.3
CC(C)CNC(=O)CC1Nc2ccccc2NC1=O (stereo not given) | 95.4* | · | · | 8.0 | ·
Cc1cccc2[nH]c(CN(C)C(=O)C3CCC(=O)N(C4CC4)C3)nc12 (stereo not given) | 42.7* | -1.1 | -1.8 | -17.2 | 0.9
COc1ccc(C(=O)/C=C2/Sc3cc4c(cc3N2C)OCO4)cc1 | -5.2 | -2.5 | 1.0 | 36.2 | 9.1
Cc1ccc2[nH]c(=O)c(COC(=O)C3CCCCC3)cc2c1 | + | -0.3 | -0.6 | -6.4 | 7.6
CCOc1ccc(OCC(=O)OCC(=O)Nc2ccccc2C#N)cc1 | -1.0 | -1.2 | -1.8 | -3.5 | -6.4
CCOC(=O)[C@]12CCCCC/C=C\1N(CCc1ccc(Cl)cc1)C(=O)[C@H]2CC(=O)N1CCN(C(=O)C2CC2)CC1 | · | · | 3.0 | · | -1.6
Cc1ccc(-c2nc(C)sc2CC(=O)OCC(=O)Nc2ccc(F)c(Cl)c2)cc1 | 54.3* | -2.3 | -1.9 | -16.4 | 3.8
COc1ccccc1C(=O)N/N=C/C(C)=C/c1ccccc1 | 34.6* | 8.3 | 4.0 | -9.8 | -4.7
O=C(C=C1CCN(c2ncc(C(F)(F)F)cc2Cl)CC1)NNC(=O)Nc1ccc(Cl)cc1 | 74.0* | 4.9 | -1.0 | 2.0 | -3.4
CC(=O)c1cc(-c2ccc3[nH]ccc3c2)c(=O)n2c1CCC2 | · | · | -9.0 | · | 2.8
COc1ccc2[nH]c3c(c2c1)CCN[C@]31C(=O)N(c2ccccc2)c2ccccc21 | · | · | 9.5 | · | 2.5

Screening results deposited in PubChem by several laboratories.
